These results are taken from ChEMBL document CHEMBL1144865, “N-aminoimidazole derivatives inhibiting retroviral replication via a yet unidentified mode of action” (J Med Chem, 2003).

Assay [1] has as its system Human immunodeficiency virus 2. Nature of the assay: Concentration required to inhibit the viral (HIV-2 ROD) cytopathic effect by 50% in MT-4 cells. Conditions: Human immunodeficiency virus 2, MT4. Type of assay: functional, organism-based, MT4. The method in brief:
(§1)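 Virus-infected MT-4 cells cultured with serial compound dilutions; viability measured 5 days after infection by MTT tetrazolium colorimetric read-out. The value is the concentration protecting 50% of cells from viral cytopathic effect. Averages ± SD from at least two independent experiments. HIV-2 and SIV stocks came from infected MT-4 culture supernatants.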
Background: Damage to the host cells serves as the signal in cytopathic effect assays.

The subject of assay [2] is Human immunodeficiency virus 1. Nature of the assay: Concentration required to inhibit the viral (HIV-1 NL4.3 strain) cytopathic effect by 50% in MT-4 cells. Type of assay: functional, organism-based. Conditions: Human immunodeficiency virus 1, MT4. The method in brief: as §1
Assay [3] has as its system Human immunodeficiency virus 1. Nature of the assay: Concentration required to inhibit the viral (HIV-1 NNRTI resistant strain) cytopathic effect by 50% in MT-4 cells. Type of assay: functional, organism-based. Conditions: Human immunodeficiency virus 1, MT4. The essentials:
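MT-4 cells infected with HIV-1(III_B)-derived strain S0561945 (K103N + Y181C RT mutations, NNRTI-resistant). Cultured with varying compound concentrations; viability read on day 5 post-infection by MTT tetrazolium colorimetry. Value is the concentration giving 50% protection against virus-induced cytopathic effect. Cytotoxicity measured in parallel on mock-infected cells at day 5. Averages ± SD from at least two independent experiments.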

Assay [4] has as its system Human immunodeficiency virus 1. Nature of the assay: Concentration required to inhibit the viral (HIV-1 IIIB strain) cytopathic effect by 50% in MT-4 cells. The assay is classed as functional, organism-based. Conditions: Human immunodeficiency virus 1, MT4. The method in brief: as §1
Assay [5] relates to Simian immunodeficiency virus. Nature of the assay: Concentration required to inhibit the viral (SIV mac251) cytopathic effect by 50% in MT-4 cells. The assay is classed as functional, organism-based, MT4. Conditions: Simian immunodeficiency virus, mac251, MT4. The essentials:
as §1

In assay [6] the test system is MT4. Nature of the assay: (§2) Concentration that reduced the MT-4 cell viability by 50%. The assay is classed as functional, Homo sapiens. Conditions: Homo sapiens, MT4. The method in brief: (§3)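 Mock-infected MT-4 cells, run in parallel with the antiviral assay, were exposed to compound. Viability on day 5 was read by MTT colorimetry. The value is the concentration lowering viability by 50%. Averages ± SD from at least two independent experiments.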

In assay [7] the test system is C3H/3T3. As to the kind of experiment: Tested for inhibitory concentration against MSV-Induced transformation of C3H/3T3 embryo murine fibroblast in vitro. Particulars: Mus musculus. The assay is classed as functional, cell-based. The essentials: (§4)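 C3H/3T3 cells seeded at 20 000 cells/mL and incubated 24 h, then infected with 80 focus-forming units of MSV for 120 min. Medium was then replaced with fresh medium containing test compound. Transformation was scored microscopically after 6 days.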

Assay [8] deals with Human immunodeficiency virus type 1 reverse transcriptase (Human immunodeficiency virus 1) (UniProt Q72547). As to the kind of experiment: Tested for the concentration required to inhibit recombinant HIV-1 reverse transcriptase using polyrA.oligodT as the template primer. The method in brief:
(§5)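 Recombinant HIV-1 RT assay. Template primer and labelled substrate were poly(rA).oligo(dT) with [³H]dTTP, or poly(rC).oligo(dG) with [³H]dGTP. Each radiolabelled dNTP was at 2.5 μM final in the reaction mixture.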

Assay [9] has the same target. Nature of the assay: Tested for the concentration required to inhibit recombinant HIV-1 reverse transcriptase using polyrC.oligodG as the template primer. The method in brief: as §5
Assay [10] concerns C3H/3T3. Nature of the assay: Tested for minimum inhibitory concentration against MSV-Induced transformation of C3H/3T3 embryo murine fibroblast in vitro. Type of assay: functional. Conditions: Mus musculus. The method in brief: as §4
Assay [11] deals with MT4. The assay is described as §2. Conditions: Homo sapiens. Type of assay: functional, cell-based. The method in brief: as §3

Bounds are passed on as bounds.

What is called IC50 is the concentration that gives 50% inhibition. A higher IC50 goes with weaker potency in that assay. Usually CC50 stands for the concentration at which the toxic effect on the cells reaches its halfway point. A higher CC50 goes with better tolerance by the cells. `CCC1N=C(S)N(Nc2cccc(C)c2)C1c1ccccc1` (centres undefined): the IC50 is > 53.6 µM in assay [1]; 12.8 µM in assay [2]; ≥ 53.6 µM in assay [3]; 17.6 µM in [4]; > 53.6 µM in [5]. In the assay with MT4 [6], this compound yielded a CC50 of 53.6 µM.
Usually MIC stands for the lowest concentration that inhibits growth of the organism. Higher therefore signals weaker potency. Consider `Cc1cccc(NN2C(S)=NC(C)C2c2ccccc2)c1` (centres undefined), for which the concentration for half-maximal inhibition (IC50) in assay [1] is > 35.7 µM; in assay [2], 2.17 µM; in assay [3], 26.1 µM; with C3H/3T3 [7], > 67.7 µM; in [4], 1.56 µM; in assay [5], 6.5 µM. Moreover, the Concentration stood at 125 µM in [8] and 105 µM in assay [9]. Also, the MIC against C3H/3T3 [10] is > 67.7 µM. Also, in the assay on MT4 [6], the CC50 came to 88.2 µM.
As to `CC(=O)c1ccc(C)cc1NC(C(N)=O)c1c(Cl)cccc1Cl` (centres undefined) [LOVIRIDE], the IC50 is > 10 µM in [1]; 0.006 µM in [2]; > 10 µM in [3]; 0.014 µM in [4]; > 10 µM in [5]. Also, in the assay with MT4 [11], the CC50 is > 10 µM.
Consider `CCC1N=C(S)N(Nc2cccc(Cl)c2)C1c1ccccc1` (centres undefined), for which the half-maximal inhibitory concentration (IC50) in [1] is > 39 µM; in assay [2] it was > 39 µM; in [3], > 39 µM; with C3H/3T3 [7] it was > 12.1 µM; in [4], 9.06 µM; in assay [5], 3.88 µM. Also, the MIC in the assay with C3H/3T3 [10] was > 12.1 µM. For the same compound, in the assay on MT4 [6], it took 39 µM to reach half-maximal cytotoxicity (CC50).
As to `SC1=NC(c2ccccc2)C(c2ccccc2)N1Nc1cccc(Cl)c1` (centres undefined), the IC50 in [1], in assay [2], in assay [3], in assay [4] and in assay [5] was > 36.3 µM in each case. Besides, the CC50 in the assay on MT4 [6] was determined as 36.3 µM.
With `CC1N=C(S)N(Nc2cccc(F)c2)C1c1ccccc1` (centres undefined), the IC50 in [1] was > 108 µM; in [2], 18.4 µM; in assay [3], ≥ 43.4 µM; in [4], > 108 µM; in [5], 33.8 µM. In the assay with MT4 [6], this compound came in with a CC50 of 108 µM.
Take `COc1cccc(NN2C(S)=NC(C)C2c2ccccc2)c1` (centres undefined): the IC50 in [1] is > 38 µM; in assay [2], 9.79 µM; in assay [3], > 38 µM; in assay [4] it was 4.78 µM; in assay [5], > 38 µM. The CC50 with MT4 [6] was 38 µM.
Turning to `CC1N=C(S)N(Nc2cccc(Cl)c2)C1c1cccc(C#N)c1` (centres undefined), the IC50 is > 99.4 µM in assay [1]; 42 µM in assay [2]; > 99.4 µM in [3]; ≥ 99.4 µM in assay [4]; > 99.4 µM in assay [5]. Further, the CC50 in the assay with MT4 [6] stood at 99.4 µM.
Regarding `Cc1nc(S)n(Nc2cccc(Cl)c2)c1-c1cccc(Cl)c1`, the 50% inhibitory concentration (IC50) is 3.91 µM in [1]; 2.48 µM in assay [2]; 1.86 µM in assay [3]; > 11.4 µM in the assay with C3H/3T3 [7]; 5 µM in [4]; 1.22 µM in assay [5]. For the same compound, the MIC in the assay with C3H/3T3 [10] was > 11.4 µM. Besides, the CC50 in the assay on MT4 [6] came out at 30.9 µM.
`Cc1ccc(NN2C(S)=NC(C)C2c2ccccc2)cc1C` (centres undefined): the IC50 in assay [1] was > 55.6 µM; in [2], 3.54 µM; in assay [3] it was > 55.6 µM; in the assay on C3H/3T3 [7] it was > 64.6 µM; in [4] it was 9.3 µM; in [5], 10.3 µM. In the assay with C3H/3T3 [10], the MIC is > 64.6 µM. Besides, the midpoint of cytotoxicity with MT4 [6], the CC50, lay at 55.6 µM.
Take `Cc1cccc(NN2C(S)=NC(C(C)C)C2c2ccccc2)c1` (centres undefined): the IC50 in assay [1], in assay [2], in assay [3], in assay [4] and in [5] was > 42.6 µM throughout. Further, half-maximal cytotoxicity in the assay with MT4 [6] (CC50) was put at 42.6 µM.
For `Cc1nc(S)n(Nc2cccc(Cl)c2)c1-c1ccccc1`, the IC50 in [1] stood at 8.11 µM; in assay [2], 8.99 µM; in assay [3], 9.72 µM; in the assay on C3H/3T3 [7], 38 µM; in assay [4], 6.39 µM; in assay [5] it was 8.2 µM. Further, the minimal inhibitory concentration (MIC) in the assay on C3H/3T3 [10] is > 63.3 µM. Moreover, the CC50 with MT4 [6] was 66.7 µM.
Take `COc1ccc(-c2c(C)nc(S)n2Nc2cccc(Cl)c2)cc1`: the IC50 is > 38.7 µM in assay [1]; > 38.7 µM in [2]; > 38.7 µM in assay [3]; > 38.7 µM in assay [4]; 10.1 µM in assay [5]. Besides, the CC50 in the assay with MT4 [6] was 38.7 µM.
Take `Cc1nc(S)n(Nc2cccc(Cl)c2)c1-c1ccc(Cl)cc1`: the IC50 in assay [1] is > 40.8 µM; in [2] it was > 40.8 µM; in assay [3], > 40.8 µM; in [4], > 40.8 µM; in assay [5] it was 7.71 µM. Besides, half-maximal cytotoxicity with MT4 [6] (CC50) was put at 40.8 µM.
Consider `Cc1nc(S)n(Nc2cccc3ccccc23)c1-c1ccccc1`, for which the IC50 in [1] was found to be 5.1 µM; in assay [2], 6.58 µM; in [3], 11.9 µM; in assay [4], 5.55 µM; in assay [5], 4.68 µM. The same compound had a CC50 with MT4 [6] of 32 µM.
As for `CC1N=C(S)N(Nc2cccc(Br)c2)C1c1ccccc1` (centres undefined), the IC50 in assay [1] is > 44.2 µM; in assay [2], 4.52 µM; in assay [3] it was 5.77 µM; in assay [4] it was 9.96 µM; in assay [5], 2.72 µM. The CC50 in the assay with MT4 [6] was determined as 44.2 µM.
As for `Cc1cc(C)cc(NN2C(S)=NC(C)C2c2ccccc2)c1` (centres undefined), the IC50 is > 194 µM in assay [1]; 0.87 µM in assay [2]; > 194 µM in [3]; 1.03 µM in assay [4]; > 194 µM in assay [5]. The compound also returned a half-maximal cytotoxic concentration (CC50) in the assay on MT4 [6] of 194 µM.
